Reference: ChEMBL document CHEMBL3352485 (J Med Chem, 2014)
The source made the active and inactive calls. The rule behind the calls is not given here.

How the values were obtained:
KiSS-1 receptor [1] = biological target: T1, KiSS-1 receptor (Homo sapiens, UniProt Q969F8); assay: Agonist activity at human KISS1R transfected in CHO cells assessed as intracellular calcium flux after 24 hrs by functional FLIPR assay; assay type: cell-based
Method in brief: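 CHO cells stably expressing human KISS1R were seeded at 15 000 cells/mL, cultured 24 h, then loaded with fluo-3 for 1 h at 37 °C in HBSS/HEPES (pH 7.4) with probenecid and FBS. Cells were washed in HBSS with 2.5 mM probenecid. Peptides came from 1 mM DMSO stocks diluted in buffer containing probenecid, 0.2% BSA and 0.1% CHAPS. Fluorescence was recorded on FLIPR for 3 min; peak counts over 0–180 s gave agonist activity.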

KiSS-1 receptor [2] = biological target: T2, KiSS-1 receptor (Rattus norvegicus, UniProt Q924U1); assay: Agonist activity at rat KISS1R transfected in CHO cells assessed as intracellular calcium flux after 24 hrs by functional FLIPR assay; assay type: cell-based
KiSS-1 receptor [3] = biological target: T1, KiSS-1 receptor; assay: Displacement of radioligand from human KISS1R transfected in CHO cells; assay type: cell-based
Method in brief: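 Binding used membrane fractions prepared from CHO cells expressing recombinant human KISS1R.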

KiSS-1 receptor [4] = biological target: T2, KiSS-1 receptor; assay: Displacement of radioligand from rat KISS1R transfected in CHO cells; assay type: cell-based
[5] = Stability of the compound in aqueous solution (JP1) assessed as residual ratio at pH 1.2 up to 1 week by HPLC analysis relative to initial level; assay type: physicochemical
Method in brief: (§1)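 Peptides in aqueous solution at pH 1.2 (JP1, containing 10% acetonitrile), 3, 5 or 7 were kept in the dark at 37 °C for up to 2 weeks. Peptide remaining was quantified from HPLC peak area, with detection at 230–280 nm. The residual ratio (stability index) was expressed relative to the time-0 amount, taken as 100%.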

[6] = Stability of the compound in aqueous solution assessed as residual ratio at pH 3 up to 1 week by HPLC analysis relative to initial level; assay type: physicochemical; method in brief: as §1
[7] = Stability of the compound in aqueous solution assessed as residual ratio at pH 5 up to 1 week by HPLC analysis relative to initial level; assay type: physicochemical; method in brief: as §1
[8] = Stability of the compound in aqueous solution assessed as residual ratio at pH 7 up to 1 week by HPLC analysis relative to initial level; assay type: physicochemical; method in brief: as §1
[9] = Stability of the compound in aqueous solution (JP1) assessed as residual ratio at pH 1.2 up to 2 weeks by HPLC analysis relative to initial level; assay type: physicochemical; method in brief: as §1
[10] = Stability of the compound in aqueous solution assessed as residual ratio at pH 3 up to 2 weeks by HPLC analysis relative to initial level; assay type: physicochemical; method in brief: as §1
[11] = Stability of the compound in aqueous solution assessed as residual ratio at pH 5 up to 2 weeks by HPLC analysis relative to initial level; assay type: physicochemical; method in brief: as §1
[12] = Stability of the compound in aqueous solution assessed as residual ratio at pH 7 up to 2 weeks by HPLC analysis relative to initial level; assay type: physicochemical; method in brief: as §1
Rattus norvegicus [13] = assay: Testosterone-suppressive activity in Crl:CD(SD) rat assessed as number of animal with plasma testosterone level below the limit of detection at 0.05 mol/hr, sc through osmotic pumps measured after 6 days by RIA; assay type: functional
Rattus norvegicus [14] = assay: Testosterone-suppressive activity in Crl:CD(SD) rat assessed as number of animal with plasma testosterone level below the limit of detection […], sc through osmotic pumps measured after 6 days by RIA; assay type: functional
[15] = AUC (0 to 24 hrs) in Sprague-Dawley rat at 1 mg/kg, iv after 24 hrs by LC-MS/MS analysis; assay type: ADME, organism-based; set-up: time < 24 hr, dose 1 mg/kg, route intravenous; conditions: plasma
Method in brief: (§2)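 Male Crl:CD(SD) rats (3 per group) got a single intravenous dose of 1 mg/kg. Blood was drawn at 5, 10, 15 and 30 min and at 1, 2, 4, 8 and 24 h. Plasma proteins were removed with 0.2% formic acid/methanol and acetonitrile, and the supernatant was treated with 0.4% formic acid. Peptide was quantified by LC-MS. Noncompartmental parameters were derived per rat, reported as mean ± SD (n = 3).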

[16] = Mean residence time in Sprague-Dawley rat at 1 mg/kg, iv after 24 hrs by LC-MS/MS analysis; assay type: ADME, organism-based; set-up: dose 1 mg/kg, route intravenous; conditions: in vivo; method in brief: as §2
[17] = Volume of distribution at steady state in Sprague-Dawley rat at 1 mg/kg, iv after 24 hrs by LC-MS/MS analysis; assay type: ADME, organism-based; set-up: dose 1 mg/kg, route intravenous; conditions: in vivo, read-out: Vdss; method in brief: as §2
[18] = Total clearance in Sprague-Dawley rat at 1 mg/kg, iv after 24 hrs by LC-MS/MS analysis; assay type: ADME, organism-based; set-up: dose 1 mg/kg, route intravenous; conditions: in vivo; method in brief: as §2
[19] = Cmax in Sprague-Dawley rat at 1 mg/kg, sc after 24 hrs by LC-MS/MS analysis; assay type: ADME, organism-based; set-up: dose 1 mg/kg, route subcutaneous; conditions: in vivo
Method in brief: (§3)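 Single subcutaneous dose of 1 mg/kg in male Crl:CD(SD) rats, n = 3 per group. Blood was sampled from 5 min to 24 h (5, 10, 15, 30 min; 1, 2, 4, 8, 24 h). Plasma was deproteinized with formic acid/methanol and acetonitrile, and peptide levels were measured by LC-MS. Noncompartmental analysis per animal gave Cmax, Tmax, AUC0-24h, MRT and BA; values are mean ± SD (n = 3).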

[20] = Tmax in Sprague-Dawley rat at 1 mg/kg, sc after 24 hrs by LC-MS/MS analysis; assay type: ADME, organism-based; set-up: dose 1 mg/kg, route subcutaneous; conditions: in vivo; method in brief: as §3
[21] = AUC (0 to 24 hrs) in Sprague-Dawley rat at 1 mg/kg, sc after 24 hrs by LC-MS/MS analysis; assay type: ADME, organism-based; set-up: time < 24 hr, dose 1 mg/kg, route subcutaneous; conditions: plasma; method in brief: as §3
[22] = Mean residence time in Sprague-Dawley rat at 1 mg/kg, sc after 24 hrs by LC-MS/MS analysis; assay type: ADME, organism-based; set-up: dose 1 mg/kg, route subcutaneous; conditions: in vivo; method in brief: as §3
[23] = Bioavailability in Sprague-Dawley rat at 1 mg/kg, sc after 24 hrs by LC-MS/MS analysis; assay type: ADME, organism-based; conditions: in vivo; method in brief: as §3
Rattus norvegicus [24] = assay: Testosterone-suppressive activity in Crl:CD(SD) rat assessed as plasma testosterone level below the limit of detection at 10 to 100 pmol/hr, sc continuous administration through osmotic pumps measured up to 1 week by RIA; assay type: functional, organism-based
Method in brief: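 Peptide in 50% DMSO was diluted in distilled water to 10, 30 or 100 μM pump solutions, giving 10–100 pmol/h by subcutaneous ALZET osmotic pump in male Crl:CD(SD) rats (n = 5). Vehicle served as control. Plasma testosterone was measured by RIA after 1 or 4 weeks, with values below 0.04 ng/mL set to 0.04. Results are mean ± SD of five rats, tested by one-tailed Shirley–Williams test versus vehicle.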

[25] = C5min in Sprague-Dawley rat at 1 mg/kg, iv after 5 mins by LC-MS/MS analysis; conditions: in vivo, read-out: Cmin
Rattus norvegicus [26] = assay: Testosterone-suppressive activity in Crl:CD(SD) rat assessed as number of animal with plasma testosterone level below the limit of detection at 2 nmol/hr, sc through osmotic pumps measured after 6 days by RIA; assay type: functional
Method in brief: (§4)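 Peptide was dissolved in distilled water or 50% DMSO as 0.1–2 mM pump solutions and delivered by ALZET osmotic pumps implanted subcutaneously in the back of 9-week-old male Crl:CD(SD) rats (n = 5) under ether. Controls received distilled-water pumps. After 6 days, rats were decapitated and plasma was recovered with aprotinin/EDTA. Testosterone was measured by RIA, and the number of rats below the detection limit (0.04 ng/mL) was counted.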

Rattus norvegicus [27] = assay: Testosterone-suppressive activity in Crl:CD(SD) rat assessed as number of animal with plasma testosterone level below the limit of detection at 0.5 nmol/hr, sc through osmotic pumps measured after 6 days by RIA; assay type: functional; method in brief: as §4
Rattus norvegicus [28] = assay: Testosterone-suppressive activity in Crl:CD(SD) rat assessed as number of animal with plasma testosterone level below the limit of detection at 0.3 nmol/hr, sc through osmotic pumps measured after 6 days by RIA; assay type: functional; method in brief: as §4
Rattus norvegicus [29] = assay: Testosterone-suppressive activity in Crl:CD(SD) rat assessed as number of animal with plasma testosterone level below the limit of detection at 0.1 nmol/hr, sc through osmotic pumps measured after 6 days by RIA; assay type: functional; method in brief: as §4

T1 sequence (Q969F8 whole entry): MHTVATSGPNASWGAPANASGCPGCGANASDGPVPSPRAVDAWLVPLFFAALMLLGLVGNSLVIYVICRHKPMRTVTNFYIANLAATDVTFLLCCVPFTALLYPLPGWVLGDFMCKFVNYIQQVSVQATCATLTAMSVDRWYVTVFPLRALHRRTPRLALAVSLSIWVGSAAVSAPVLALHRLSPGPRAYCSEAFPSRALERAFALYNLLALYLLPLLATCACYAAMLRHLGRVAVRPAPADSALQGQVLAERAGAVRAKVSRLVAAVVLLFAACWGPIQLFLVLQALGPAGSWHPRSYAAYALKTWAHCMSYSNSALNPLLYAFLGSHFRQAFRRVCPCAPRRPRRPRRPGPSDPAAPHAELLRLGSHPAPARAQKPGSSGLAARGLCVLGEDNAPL
T2 sequence (Q924U1 whole entry): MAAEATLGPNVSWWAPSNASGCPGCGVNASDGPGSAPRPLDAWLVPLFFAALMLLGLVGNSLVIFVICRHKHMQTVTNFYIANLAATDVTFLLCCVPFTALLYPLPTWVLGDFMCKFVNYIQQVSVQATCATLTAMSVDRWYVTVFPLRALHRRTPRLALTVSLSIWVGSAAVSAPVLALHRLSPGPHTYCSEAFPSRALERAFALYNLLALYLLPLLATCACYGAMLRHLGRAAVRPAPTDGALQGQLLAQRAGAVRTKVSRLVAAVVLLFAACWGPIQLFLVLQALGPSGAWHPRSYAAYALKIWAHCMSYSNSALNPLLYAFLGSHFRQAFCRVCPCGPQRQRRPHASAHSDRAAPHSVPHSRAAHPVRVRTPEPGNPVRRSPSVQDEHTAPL

Row | SMILES | EC50 (KiSS-1 receptor [1]) | EC50 (KiSS-1 receptor [2]) | Ki (KiSS-1 receptor [3]) | remaining at 168 h [5] | remaining at 168 h [6] | remaining at 168 h [7] | remaining at 168 h [8] | remaining at 336 h [9] | remaining at 336 h [10] | remaining at 336 h [11] | remaining at 336 h [12] | Activity (Rattus norvegicus [14]) | AUC(0-t) at 24 h [15] | MRT [16] | Vd [17] | clearance [18] | Cmax [19] | Tmax [20] | AUC(0-t) at 24 h [21] | MRT [22] | other results
1 | CNC(=N)NCCC[C@H](NC(=O)[C@H](CC(C)C)NC(=O)NNC(=O)[C@H](Cc1ccccc1)NC(=O)[C@@H](NC(=O)[C@H](CC(N)=O)NC(=O)[C@@H](Cc1ccncc1)NC(=O)[C@@H](Cc1ccc(O)cc1)NC(C)=O)[C@@H](C)O)C(=O)N[C@@H](Cc1c[nH]c2ccccc12)C(N)=O | 0.75 nM | 4.1 nM | 0.089 nM | 58.3% | 98.7% | 98.5% | 82.6% | 33% | 96.8% | 97% | 69.8% | 2 animals | 1260 ng·h/mL | 41.4 min | 0.547 L/kg | 13.2 mL/min/kg | 90 ng/mL | 25.2 min | 152 ng·h/mL | 64.2 min | Ki (KiSS-1 receptor [4]): 0.17 nM; Activity (Rattus norvegicus [13]): 5%; bioavailability [23]: 12.1%; inhibition (Rattus norvegicus [24]): Active; concentration at 5 min [25]: 2070 ng/mL
2 | CNC(=N)NCCC[C@H](NC(=O)[C@H](CC(C)C)NC(=O)NNC(=O)[C@H](Cc1ccccc1)NC(=O)[C@@H](NC(=O)[C@H](CC(N)=O)NC(=O)[C@@H](Cc1c[nH]c2ccccc12)NC(=O)[C@H](N)Cc1ccc(O)cc1)[C@@H](C)O)C(=O)N[C@@H](Cc1c[nH]c2ccccc12)C(N)=O | 1 nM | 4.1 nM | 0.036 nM | 64.9% | 98.7% | 98.8% | 84.9% | 39.1% | 98.2% | 96.5% | 72.8% | – | 503 ng·h/mL | 43.8 min | 1.46 L/kg | 33.3 mL/min/kg | 47 ng/mL | 11.4 min | 46 ng·h/mL | 52.8 min | Activity (Rattus norvegicus [26]): 100%; Activity (Rattus norvegicus [27]): 60%; Activity (Rattus norvegicus [28]): 60%; Activity (Rattus norvegicus [29]): 0 rats (n = 5); bioavailability [23]: 9.2%; concentration at 5 min [25]: 1440 ng/mL
3 | CNC(=N)NCCC[C@H](NC(=O)[C@H](CC(C)C)NC(=O)NNC(=O)[C@H](Cc1ccccc1)NC(=O)[C@@H](NC(=O)[C@H](CC(N)=O)NC(=O)[C@@H](Cc1c[nH]c2ccccc12)NC(=O)CCc1ccc(O)cc1)[C@@H](C)O)C(=O)N[C@@H](Cc1c[nH]c2ccccc12)C(N)=O | 0.3 nM | 1.1 nM | 0.039 nM | – | – | – | – | – | – | – | – | 0 animals | – | – | – | – | – | – | – | – | Activity (Rattus norvegicus [29]): 100%
